CHT inh = inhibitors of human choline transporter CHT. Q9GZV3. CHT-expressing cells, membrane potential dye, choline response; hits give low values. B-score at 10 µM. hit rate 0.86% among 310,000;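 active = B-score over 3 SD under the library average, and starting fluorescence ratio not unusually high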;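 also: choline stimulus applied at its EC90 after an EC20 pre-addition; B-score computed on integrated fluorescence ratio after choline addition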
VIM-2 inh = blocks Pseudomonas aeruginosa VIM-2 metallo-beta-lactamase; inhibition, % at 5.6 µM; hit rate 0.89% among 290,000; AID 1527; purified VIM-2, nitrocefin hydrolysis, epi-absorbance fluorescence;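 active = inhibition above the mean of all tested compounds plus 3 SD, cutoff set per screening run, cut at about 7.5% in these data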;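 also: red hydrolysis product quenches plate fluorescence so inhibitors raise well fluorescence; 0% = enzyme with DMSO and 100% = DMSO without enzyme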
IMP-1 inhibitor = inhibitors of Pseudomonas aeruginosa IMP-1 metallo-beta-lactamase | purified IMP-1, nitrocefin hydrolysis, epi-absorbance fluorescence | inhibition, % at 5.6 µM | hit rate 0.45% among 290,000 | AID 1556;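 active = inhibition above the mean plus 3 SD of all compounds in the same screening run, cut at about 4.5% in these data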;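 also: 0% = IMP-1 with DMSO and 100% = DMSO wells lacking enzyme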
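System: purified recombinant IMP-1 beta-lactamase. Medium: Zinc- and detergent-supplemented HEPES buffer, pH 7.1. Compound: one 5.6 µM dose […]. Schedule: 15 min preincubation plus 25 min reaction at 25 °C. Technique: Epi-absorbance fluorescence, 480 nm excitation, 530 nm emission.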
CHT PAM = allosterically activates the human high affinity choline transporter; Q9GZV3; CHT-expressing cells, membrane potential dye, choline EC20; hits give high values; LV-AA mutant CHT in HEK293 cells; B-score at 10 µM; hit rate 0.49% among 310,000; AID 488977;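 active = initial fluorescence not abnormally high and integrated response B-score, plate-corrected, over 3 SD above library mean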
ANO1 activ = activators or potentiators of mouse TMEM16A chloride channel; hit rate 0.3% among 340,000; AID 623877; Q8BHY3; B-score at 10 µM; HEK293 TMEM16A/YFP-H148Q/I152L, iodide quench fluorescence; hits give low values;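 active = fluorescence-ratio B-score plate-corrected deviation score at least 3 library SD below zero, with starting fluorescence score within 5 deviations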;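 also: channel opened by trigger with iodide after compound preincubation; score built on the fluorescence ratio of max minus min over baseline; more negative score means more quench and so TMEM16A activation or potentiation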
Target sequence (Q8BHY3 whole entry, looked up): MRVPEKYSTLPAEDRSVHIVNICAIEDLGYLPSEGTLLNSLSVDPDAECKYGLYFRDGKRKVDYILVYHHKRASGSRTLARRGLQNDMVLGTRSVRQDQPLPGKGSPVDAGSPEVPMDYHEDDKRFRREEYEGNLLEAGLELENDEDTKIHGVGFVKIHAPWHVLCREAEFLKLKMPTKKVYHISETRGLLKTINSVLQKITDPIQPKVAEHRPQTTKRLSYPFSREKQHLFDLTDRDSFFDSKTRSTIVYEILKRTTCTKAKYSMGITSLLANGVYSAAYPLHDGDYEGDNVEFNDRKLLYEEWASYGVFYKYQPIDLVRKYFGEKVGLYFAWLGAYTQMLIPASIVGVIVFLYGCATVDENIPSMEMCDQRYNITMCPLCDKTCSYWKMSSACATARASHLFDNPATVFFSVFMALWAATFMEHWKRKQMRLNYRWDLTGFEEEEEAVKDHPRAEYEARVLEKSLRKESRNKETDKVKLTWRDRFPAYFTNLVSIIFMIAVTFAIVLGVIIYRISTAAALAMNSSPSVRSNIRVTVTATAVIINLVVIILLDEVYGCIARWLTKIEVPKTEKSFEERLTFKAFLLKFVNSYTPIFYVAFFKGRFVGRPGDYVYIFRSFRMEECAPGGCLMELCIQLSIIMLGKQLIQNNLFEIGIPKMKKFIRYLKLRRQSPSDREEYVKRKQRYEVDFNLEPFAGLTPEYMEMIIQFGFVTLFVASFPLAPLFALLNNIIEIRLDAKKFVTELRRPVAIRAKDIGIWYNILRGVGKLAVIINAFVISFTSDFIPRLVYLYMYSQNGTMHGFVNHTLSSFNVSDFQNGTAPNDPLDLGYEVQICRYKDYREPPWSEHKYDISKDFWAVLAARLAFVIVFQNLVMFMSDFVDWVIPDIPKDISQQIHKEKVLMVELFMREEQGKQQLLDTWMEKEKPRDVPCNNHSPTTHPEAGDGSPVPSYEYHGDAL
ANO1 block = inhibitors of mouse TMEM16A calcium-activated chloride channel; Q8BHY3; normalized B-score (activity score, 25-100; higher = stronger inhibition) at 10 µM; HEK293 TMEM16A/YFP iodide influx fluorescence, ionomycin; hit rate 1.2% among 310,000;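 active = ratio plate-corrected score three or more library SD toward inhibition, starting fluorescence score within five deviations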;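 also: score derived from kinetic fluorescence span divided by baseline fluorescence per well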
CHT inh conf = human CHT inhibition, confirmatory screen. shares compounds with CHT inh. CHT-expressing cells, choline membrane potential dye; LV-to-AA substituted CHT, HEK293 cells. CHT activity remaining % of control (hits give low values), % at 10 µM. hit rate 70% among 2,400. AID 493221;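 active = choline transporter activity left, mean of duplicates at 10 µM, below buffer-only control mean minus 3 SD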;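 also: depolarization triggered by choline at its EC90 following an EC20 pre-addition; 0% = hemicholinium-3 full block and 100% = buffer-only control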
HEK293 CHT ctr = activity in parental HEK293 cells lacking CHT; shares compounds with CHT inh; membrane potential dye, choline response; active = decrease or increase beyond buffer ±3SD; hit rate 4% among 2,400; membrane potential ratio readout (active if shifted either direction beyond buffer ±3SD; no single direction) at 10 µM;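 also: parental cells lack the transporter so any hit is non-specific; ratio is peak minus trough fluorescence over baseline after EC90 choline challenge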
The depositor's hits bear a star. A selection: hits, their analogues and other compounds. The true share with any hit is near 3.4%.

How did OCCC1CN(Cc2cc3c(cc2Cl)OCO3)CCN1Cc1ccccc1 (stereo unspecified) do in these assays?
CHT inh: inactive; VIM-2 inh: -3; IMP-1 inhibitor: -3; CHT PAM: inactive; ANO1 activ: inactive; ANO1 block: inactive

How did CC(=O)c1cc2c(cc1NC(=O)Cc1c(C)noc1C)OCO2 do in these assays?
ANO1 activ: inactive

What do the screens show for `CCc1nn(C(C)C(=O)NCCc2ccccc2)c(=O)c2cc3occc3n12` (stereo unspecified)?
CHT inh: -5.7*; VIM-2 inh: 2; IMP-1 inhibitor: 0; CHT PAM: inactive; ANO1 activ: inactive; ANO1 block: inactive; CHT inh conf: inactive; HEK293 CHT ctr: inactive

Results for CCNC(=O)C1(c2ccccc2)CCCC1 ?
CHT inh: -6.8*; VIM-2 inh: 1; IMP-1 inhibitor: -1; CHT PAM: inactive; ANO1 activ: inactive; ANO1 block: inactive; CHT inh conf: inactive; HEK293 CHT ctr: inactive

What do the screens show for `C#CCOCCOCCOCCNc1nc(N2CCN(C(=O)CCCCCCCCCCNC(=O)[C@H]([C@@H](C)CC)n3cc(CCCCN=C(N)N)nn3)CC2)nc(N2CCN(C(=O)CCCCCCCCCCNC(=O)[C@H](CCCCN)n3cc(C[C@@H](C)CC)nn3)CC2)n1`?
CHT inh: inactive; CHT PAM: inactive; ANO1 block: inactive

What do the screens show for `COC(=O)c1cc(S(=O)(=O)N(C)C2CCCCC2)c[nH]1`?
CHT inh: inactive; VIM-2 inh: -3; IMP-1 inhibitor: -2; CHT PAM: inactive; ANO1 activ: inactive; ANO1 block: inactive

Results for CC(C)Cn1c(N)c(C(=O)COC(=O)CCNS(=O)(=O)c2ccccc2)c(=O)n(C)c1=O ?
CHT inh: -6.3*; CHT PAM: inactive; ANO1 activ: inactive; ANO1 block: 25*; CHT inh conf: 38%*; HEK293 CHT ctr: inactive

How did Cc1cc(C)nc(SCc2cc(=O)c(OC(=O)c3ccco3)co2)n1 do in these assays?
CHT inh: -6.1*; VIM-2 inh: 3; IMP-1 inhibitor: 0; CHT PAM: inactive; ANO1 activ: inactive; ANO1 block: inactive; CHT inh conf: 17%*; HEK293 CHT ctr: inactive

Results for COc1ccccc1N1CCN(C(=O)c2cc(-c3ccc(F)cc3)[nH]c2C)CC1 ?
CHT inh: inactive; VIM-2 inh: -5; IMP-1 inhibitor: -4; CHT PAM: inactive; ANO1 activ: inactive; ANO1 block: inactive

What do the screens show for `COCCN(C(=O)c1cc(CN2C(=O)c3ccccc3C2=O)ccc1OC)c1c(N)n(CC(C)C)c(=O)[nH]c1=O`?
ANO1 activ: inactive

Results for O=C(NNC(=S)NC(=O)C12CC3CC(CC(C3)C1)C2)c1ccncc1 ?
CHT inh: -9.6*; VIM-2 inh: -3; IMP-1 inhibitor: -1; CHT PAM: inactive; ANO1 activ: inactive; ANO1 block: 25*; CHT inh conf: 53%*; HEK293 CHT ctr: inactive

Results for COc1ccc(/C=C/C(=O)OCC(=O)Nc2ccc(N3CCOCC3)cc2)cc1 ?
CHT inh: inactive; VIM-2 inh: -3; IMP-1 inhibitor: -3; CHT PAM: inactive; ANO1 activ: inactive; ANO1 block: inactive

Results for CCc1cc(CNC(=O)c2ccc(OC)c(OC3CCN(C(C)C)CC3)c2)on1 ?
CHT inh: -16*; VIM-2 inh: -1; IMP-1 inhibitor: -3; CHT PAM: inactive; ANO1 activ: inactive; ANO1 block: inactive; CHT inh conf: 2.2%*; HEK293 CHT ctr: inactive

What do the screens show for `O=C(Nc1ccc(Cc2ccncc2)cc1)c1cc(F)c(F)cc1Cl`?
CHT inh: -8.5*; VIM-2 inh: -1; IMP-1 inhibitor: -3; CHT PAM: inactive; ANO1 activ: inactive; ANO1 block: inactive; CHT inh conf: inactive; HEK293 CHT ctr: inactive

How did CCCCc1ccc(NC(=O)CSc2nc(=O)n(CCCN3CCOCC3)c3c2CCC3)cc1 do in these assays?
CHT inh: -7.9*; CHT PAM: inactive; ANO1 activ: inactive; ANO1 block: inactive; CHT inh conf: 21%*; HEK293 CHT ctr: inactive

What do the screens show for `CC1CCc2nc3ccc(S(=O)(=O)N4CCC(C(=O)NC(C)c5ccccc5)CC4)cc3c(C(=O)O)c2C1` (stereo unspecified)?
CHT inh: inactive; VIM-2 inh: -2; IMP-1 inhibitor: 0; CHT PAM: inactive; ANO1 activ: inactive; ANO1 block: inactive

How did CN1CCN(c2ncc(CN3C(=O)c4ccccc4C3=O)s2)CC1 do in these assays?
CHT inh: -5.3*; VIM-2 inh: 0; IMP-1 inhibitor: -2; CHT PAM: inactive; ANO1 activ: inactive; ANO1 block: inactive; CHT inh conf: 57%*; HEK293 CHT ctr: inactive

Results for O=C(CN1CCC(NC(=O)c2ccccc2F)CC1)Nc1ccc2c(c1)OCCO2 ?
CHT inh: -5*; VIM-2 inh: -3; IMP-1 inhibitor: -2; CHT PAM: inactive; ANO1 activ: inactive; ANO1 block: inactive; CHT inh conf: inactive; HEK293 CHT ctr: inactive

How did COc1ccc2c(c1)c1ncn(CCN3CCCCC3)c(=O)c1n2C do in these assays?
CHT inh: inactive; VIM-2 inh: 4; IMP-1 inhibitor: 1; CHT PAM: inactive; ANO1 activ: inactive; ANO1 block: inactive

How did CC(=O)Nc1ccc(NC(=O)COc2cc(O)c3c(c2)OC(C)(C)CC3=O)cc1 do in these assays?
CHT inh: inactive; VIM-2 inh: -4; IMP-1 inhibitor: -3; CHT PAM: inactive; ANO1 activ: inactive; ANO1 block: inactive

How did Cc1ccc(-c2c(C(=O)N/N=C/c3cccnc3)nnn2-c2nonc2N)cc1 do in these assays?
CHT inh: inactive; VIM-2 inh: -3; IMP-1 inhibitor: -2; CHT PAM: inactive; ANO1 activ: inactive; ANO1 block: inactive

Results for CCN(CC)CCCn1c2c(c(SCC(=O)Nc3ccc(OC(F)(F)F)cc3)nc1=O)CCC2 ?
CHT inh: -12*; CHT PAM: inactive; ANO1 activ: inactive; ANO1 block: inactive; CHT inh conf: 38%*; HEK293 CHT ctr: inactive

Results for Cc1ccc([C@@H]2CC=C(C(=O)O)[C@H](c3ccccc3)N2S(=O)(=O)c2ccc(C)cc2)cc1 ?
CHT inh: inactive; CHT PAM: inactive; ANO1 activ: inactive; ANO1 block: inactive

How did Cc1nc(SC2CC(=O)N(c3cc(Cl)cc(Cl)c3)C2=O)nc2c1CCCC2 (stereo unspecified) do in these assays?
CHT inh: -9.2*; VIM-2 inh: -1; IMP-1 inhibitor: -2; CHT PAM: inactive; ANO1 block: inactive; CHT inh conf: 57%*; HEK293 CHT ctr: inactive
